Experimental data: ChEMBL document CHEMBL2203129, “Structure-activity relationship studies of naphthol AS-E and its derivatives as anticancer agents by inhibiting CREB-mediated gene transcription” (Bioorg Med Chem, 2012)
pIC50: −log10 of the molar value. Active and inactive are the calls of the source. The rule behind the calls is not given here.

Columns and labels:
[1] = system: MDA-MB-468; assay: Growth inhibition of human MDA-MB-468 cells after 72 hrs by MTT assay; format: functional; settings: MDA-MB-468, 72 h
[2] = system: MDA-MB-231; assay: Growth inhibition of human MDA-MB-231 cells after 72 hrs by MTT assay; format: functional; settings: MDA-MB-231, 72 h
[3] = system: MCF7; assay: Growth inhibition of human MCF7 cells after 72 hrs by MTT assay; format: functional; settings: MCF7, 72 h
[4] = system: A549; assay: Growth inhibition of human A549 cells after 72 hrs by MTT assay; format: functional; settings: A549, 72 h
[5] = Inhibition of CREB-mediated gene transcription in human HEK293T cells by renilla luciferase reporter assay; format: cell-based; settings: HEK-293T
How it was run: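 HEK 293T cells transfected with pCRE-RLuc, replated after 3 h and attached overnight; compound added, then forskolin (final 10 µM) 30 min later; 5 h at 37 °C.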

[6] = Inhibition of KIX domain of CBP interaction with KID domain of CREB after 20-24 hrs by Renilla luciferase complementation assay
How it was run: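 RLucC-KIX (20 ng) and KID-RLucN lysate (1.0 µg) per reaction in Renilla lysis buffer with compound, incubated at 4 °C for 20–24 h; residual luminescence read with benzyl-coelenterazine in PBS pH 7.4.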

[7] = system: MCF7; assay: Cytotoxicity against human MCF7 cells expressing wild type CREB assessed as reduction in cell proliferation at 10 to 50 uM after 48 hrs by MTT assay; format: functional, cell-based
How it was run: (§1)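 MCF-7 cells stably transfected with Flag-tagged VP16-CREB (G418 2 mg/mL selection; expression checked by anti-FLAG blot) alongside parental MCF-7. Compound at indicated concentrations in triplicate for 48 h; live cells quantified with MTT reagent; Student's t-test.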

[8] = system: MCF7; assay: Cytotoxicity against human MCF7 cells expressing VP16-CREB mutant assessed as reduction in cell proliferation at 10 to 50 uM after 48 hrs by MTT assay; format: functional, cell-based; how it was run: as §1

Structure (SMILES) | GI50 [1] | GI50 [2] | GI50 [3] | GI50 [4] | pIC50 [5] | pIC50 [6] | Activity [7] | Activity [8]
COc1ccc(NC(=O)c2cc3ccccc3cc2O)cc1 | 79.3 µM | 75.5 µM | 6.55 µM | 85.7 µM | < 4.30 | < 4.30 |  | 
O=C(Nc1ccc(Br)cc1)c1cc2ccccc2cc1O | 6.61 µM | 9.93 µM | 1.83 µM | 3.98 µM | 5.46 | 5.02 |  | 
O=C(Nc1ccc(C(F)(F)F)cc1)c1cc2ccccc2cc1O | 63.3 µM | 64.2 µM | 3.62 µM | 4.15 µM | 5.17 | < 4.30 |  | 
CN(C(=O)c1cc2ccccc2cc1O)c1ccc(Cl)cc1 |  |  |  |  |  |  | Active | Active
Nc1ccc(NC(=O)c2cc3ccccc3cc2O)cc1 | 57.1 µM | > 100 µM | 28 µM | 51.6 µM | < 4.30 | 4.59 |  | 
O=C(Nc1ccc(O)cc1)c1cc2ccccc2cc1O | 65.3 µM | > 100 µM | 9.52 µM | 28.1 µM | 4.39 | 4.55 |  | 

More lines, main results first:

GI50 [1] | GI50 [2] | GI50 [3] | GI50 [4] | pIC50 [5] | pIC50 [6] | Structure (SMILES) | Activity [7] | Activity [8]
2.58 µM | 4.91 µM | 2.43 µM | 3.68 µM | 5.57 | < 4.30 | O=C(Nc1cccc(Cl)c1)c1cc2ccccc2cc1O |  | 
5.69 µM | 44.2 µM | 6.25 µM | 75.8 µM | < 4.30 | 5.77 | O=C(Nc1ccccn1)c1cc2ccccc2cc1O |  | 
